Many of the other results were omitted from the sample, so hits are more common in it than they were.
DTT redox prof: compounds producing H2O2 with reducing agent – biochemical, NIH compound library profiling, artefact control for MLSCN library redox annotation, primary screen; 200,000 tested, 0.03% active; activation, % at 10 µM; AID 878, 2007; DTT-dependent redox cycling H2O2, phenol red/HRP absorbance; 100% = 100 µM peroxide control, 0% = buffer;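 active = activation of at least 50% relative to the plate's high and low controls in the primary single-dose screen; inactive = activation below 50%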;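 also: compound incubated with DTT at 0.8 mM final as the reducing agent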
T cruzi inh: inhibitors of intracellular T. cruzi growth, primary screen, luminescence, NIH3T3 host cells. T. cruzi beta-gal in NIH3T3, 90 h. inhibition, % (no concentration beside the values). 300,000 tested, 1.4% active. AID 1885, 2009;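 active = mean inhibition across valid replicates above about 55%, limit read from the data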;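 also: signal also drops with host cell toxicity which is not excluded here; 0% = plate median of DMSO wells and 100% = zero luminescence signal; higher percent means less beta-gal luminescence so fewer parasites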
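System: NIH/3T3 fibroblasts plus reporter T. cruzi. Medium: DMEM plus 2% FBS. Probe or stimulus: 5000 reporter trypomastigotes per well. Compound: single 50 nL compound addition per well in DMSO. Incubation: co-culture of at least 90 h after 3 h attachment. Detection: GalScreen β-gal luminescence, detergent lysis, 60 min. Evaluation: parasite load inhibition, %.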
Hep lipid drop: inhibitors of hepatocyte lipid droplet formation, primary screen, imaging, high-throughput imaging, BODIPY stain. AML12 mouse hepatocytes, oleate lipid droplets. inhibition, % at 6.5 µM. 240,000 tested, 0.4% active;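 active = lipid droplet intensity inhibited by at least 50%, with more than 500 cells counted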
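Assay system: AML12 hepatocytes (mouse) / Also added: 100 µM oleic acid challenge / Times: overnight treatment with compound plus oleate / Detection: high-content imaging of BODIPY-stained droplets and DAPI nuclei / Evaluation: % inhibition of lipid droplet signal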
Lmaj promast: Leishmania major promastigote growth inhibition, primary screen; 200,000 tested, 9% active; Leishmania major promastigotes, resazurin fluorescence viability; AID 1063, 2008; inhibition, % at 10 µM; in the data active = inhibition above about 50%;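 also: promastigotes grown with compound for 44 hours at 28 °C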
MPTP block: mitochondrial permeability transition pore inhibitors, primary screen, biochemical, isolated mouse mitochondria, absorbance; Ca2+ swelling absorbance, 30 min; inhibition, % at 10 µM; 360,000 tested, 1.4% active;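 active = inhibition of 50% or more, scaled per plate between neutral and stimulator controls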;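 also: 0% = DMSO wells given calcium and 100% = 1 mM EGTA wells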
Starred values were filed as active, the others as inactive; ? = inconclusive; / = no result given.

SMILES	DTT redox prof	T cruzi inh	Hep lipid drop	Lmaj promast	MPTP block
CN1CCN(C(=O)COc2ccc(S(=O)(=O)Nc3ccc(F)cc3)cc2)CC1	/	66.3*	2.2	/	-1.2
COc1ccc(NC2Oc3cc4c(cc3C(c3cc(OC)c(OC)c(OC)c3)C2C)OCO4)cc1 (stereo not given)	/	/	/	/	0.9
CN(C(=O)Oc1ccc(Cl)c2cccnc12)c1ccccc1	0.3	14.1	1.6	53.5*	-0.3
FC(F)(F)c1ccc(CN2CCNCC2)cc1	-0.6	0.4	8.8	95.6*	0.1
CCCCOC1OCN(C2CCCCC2)CC1(C)C (stereo not given)	/	/	/	/	-0.4
CC(Cc1ccccc1Sc1ccc(O)cc1)N(C)C (stereo not given)	0.0	-31.9	6.1	100.5*	2.8
Cn1cc(C(=O)OCC(=O)Nc2ccccc2)c2ccccc21	/	/	/	/	-0.5
COc1ccc(-c2nn(CCC#N)cc2C(=O)Nc2ccc(C(C)=O)cc2)cc1[N+](=O)[O-]	/	0.8	3.6	/	0.2
OCC1(CO)COC(c2cccnc2)N1 (stereo not given)	1.9	-3.8	/	-5.5	-2.4
Cc1ccc2c(c1)C1CN(C)CCC1N2C(=O)c1cn(-c2ccccc2)nc1-c1ccccc1 (stereo not given)	-0.8	52.6	4.4	53.2*	2.0
CCOC(=O)C1(CCOc2ccccc2)CCN(C2Cc3ccccc3C2)CC1	0.2	35.5	0.2	88.3*	3.7
Cc1ccc2c(c1)C1CN(C)CCC1N2C(=O)c1ccc(Br)o1 (stereo not given)	0.2	18.1	-13.7	-0.5	0.5
Cc1ccc2c(c1)[C@@H]1CN(C)CC[C@@H]1N2C(=O)Nc1cccc(C(F)(F)F)c1	-0.1	37.6	0.5	81.1*	5.8
COC(=O)C(O)(c1ccc(NC(=O)Oc2ccccc2)cc1)C(F)(F)F (stereo not given)	-0.8	-3.5	-21.9	-1.0	0.6
O=C1/C(=C/c2cc3c(cc2Cl)OCO3)N2CCC1CC2	0.3	3.3	-13.6	92.0*	/
NC(N)=N/N=C/c1ccc(N(c2ccccc2)c2ccccc2)cc1	/	41.6	-7.3	/	1.0
CCN(CC)c1ccc(CNCCc2ccccc2F)cc1	-0.1	43.9	0.6	94.2*	8.2
CC1(C)CN=C(NCc2ccccc2Cl)S1	3.0	-14.3	18.9	-1.8	-0.3
COc1ccc(/C=N\N=C(N)N)cc1	-0.5	61.6*	3.8	4.3	0.3
Cc1ccc(C2=NCC(=O)Nc3ccc(Br)cc32)cc1	/	10.7	-6.5	/	-0.8
CCC(C)(C)n1nnnc1C(c1cccs1)N1CC=C(c2ccc(F)cc2)CC1 (stereo not given)	0.2	25.7	/	2.0	1.5
CC(N)Cc1c[nH]c2ccc(O)cc12 (stereo not given)	/	/	/	/	2.7
CC1CCCCC12C(=O)NC(=O)NC2=O (stereo not given)	/	/	/	/	-0.2
COc1ccc(C(=O)CN2CCOCC2)cc1F	-0.6	3.2	/	2.7	7.0
COCCCn1c(-c2ccc(OC)cc2)cc(C(=O)NC2CCCCCCC2)c1C	0.3	13.6	-4.0	97.7*	9.7
SMILES	DTT redox prof	T cruzi inh	Hep lipid drop	Lmaj promast	MPTP block
COC(=O)C(O)(c1ccc(N(C)S(=O)(=O)c2ccccc2)cc1)C(F)(F)F (stereo not given)	-1.5	-3.2	/	99.7*	-2.0
O=C(C1CC(=O)N(C2CCCCCCC2)C1)N1CCC2(CC1)OCCO2 (stereo not given)	0.5	-18.9	/	0.8	-0.4
CNC(=O)Oc1ccc(N(C)C)cc1C(C)C	/	0.8	-6.0	/	0.3
COc1ccccc1NP1(=O)OCC(C)([N+](=O)[O-])CO1 (stereo not given)	/	/	/	/	0.1
Cc1cccc(-n2c(O)c(C=Nc3ccc(S(N)(=O)=O)cc3)c(=O)[nH]c2=O)c1	-0.4	-6.5	3.8	-3.2	-0.5
CC(C)N(C(=O)CCl)c1ccccc1	/	/	/	/	0.9
OC1(c2ccccc2F)CC2CCC(C1)N2CCN1CCOCC1 (stereo not given)	1.3	2.5	/	52.2*	-0.5
Cc1ccc(O)c(C(=O)c2cc(C(=O)NCCC(C)C)c(=O)n(CCC(C)C)c2)c1	-0.3	43.4	-4.7	81.5*	1.6
C=CCn1c(O)c(C(C)=Nc2ccc(C(=O)O)cc2)c(=O)[nH]c1=O	/	-1.9	1.2	/	-0.9
Cc1ccccc1Cc1c(C)nc2nc(SCC(=O)N3CCC4(CC3)OCCO4)nn2c1C	0.1	17.0	5.3	72.5*	-0.2
CCCCCn1c(=O)c(C(=O)Nc2nc(CC(=O)OCC)cs2)c(O)c2ccccc21	-0.1	23.6	13.8	90.5*	22.0
Clc1ccc(-c2nc3ccc(Cl)cn3c2CN2CCOCC2)cc1	-7.2	25.9	-1.6	52.7*	-0.2
CCCCCn1c(=O)c(C(=O)Nc2cnccn2)c(O)c2ccccc21	-0.1	-18.3	-17.5	98.4*	3.4
CCN1C[C@]2(COC)CC[C@H](OC)[C@@]34C5C[C@H]6C(=O)C5[C@](O)(C[C@H]6OC)[C@@](O)(C(OC)C23)[C@@H]14 (stereo not given in full)	/	-2.9	/	/	-0.8
Clc1cccc(CN2CCCCC2c2cccnc2)c1 (stereo not given)	-0.3	50.8	/	90.4*	0.0
O=C(Nc1ccc(F)cc1)OC1CN2CCC1CC2 (stereo not given)	/	-5.6	19.2	/	5.0
COc1ccc(CCNCc2ccncc2)cc1	0.0	10.1	13.0	90.2*	3.9
CCOC(=O)c1c(-n2c(C)cc(/C=C3\C(=O)NC(=O)N(C)C3=O)c2C)sc2c1CCCC2	-8.2	13.6	/	92.5*	15.0
Cc1ccc(-c2nc(N(C)C3CCN(C)CC3)c3ccccc3n2)cc1	0.0	?	27.4	99.0*	1.6
COC(=O)N1Cc2ccccc2-n2nncc2C1	/	/	/	/	6.2
CCc1ccc(N2C(=O)NC(=O)/C(=C\c3cccn3CCOc3ccc(C(C)C)cc3)C2=O)cc1	-0.2	11.0	3.1	94.8*	1.7
CCOC(=O)C1=C(C)OC(N)=C(C(=O)OCC)C12C(=O)Nc1ccc(Br)cc12 (stereo not given)	1.3	0.4	0.3	50.6*	-4.4
O=C1/C(=C\c2ccc(Cl)cc2Cl)N2CCC1CC2	/	5.5	-2.3	/	2.4
CCCCCCCn1c(=O)c(C(=O)Nc2cnccn2)c(O)c2ccccc21	/	6.2	6.2	/	-6.0
Cc1ccc(CNCCc2ccccc2F)cc1	-0.3	-4.3	-6.0	6.5	-0.7
O=C1/C(=C/c2cc([N+](=O)[O-])ccc2Cl)N2CCC1CC2	-4.0	-5.3	/	73.6*	-2.1

Screens deposited in PubChem BioAssay by several laboratories.
